Data taken from PMC6435032 (Cancer prevention research (Philadelphia, Pa.), 2018).

Experiments:
[1] = system: NQO1; details: Sprague-Dawley rats; cited from earlier work
[2] = system: P450 3A4; details: cited from earlier work
[3] = type: in vivo; details: ACI rats after GG or GI 2 g/kg/day gavage + EB for 4 days
Method in brief: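 Female ACI rats (n=6/group) got extracts 2 g/kg/day by gavage plus sc EB 1 mg/kg/day for 4 days. Serum, liver and mammary homogenates (70% aqueous methanol, 0.1% formic acid) were spiked with naringenin internal standard and protein-precipitated with ice-cold ACN. Supernatant was dried, taken up in 20% ACN and analysed by UHPLC-MS/MS, negative ESI, SRM. Extracts were run at 10 μg/mL in 50% methanol.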

[4] = system: P450 1A2; details: cited from earlier work
[5] = system: CYP1A1; type: cell-based, human; details: MCF-10A cells, compound 20 µM, 24 h; for Increase of CYP1A1 expression: relative to control
[6] = LicA metabolites in serum, liver and mammary gland, UHPLC-MS/MS; type: in vivo; details: ACI rats, sc administration of LicA
Method in brief: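 ACI rats got the test compound sc at 80 mg/kg/day with EB 1 mg/kg/day sc for 4 days and were killed day 5. Serum, and liver or mammary homogenates in 70% aqueous methanol with 0.1% formic acid, were spiked with naringenin. They were precipitated with ice-cold ACN (15 min, 13000 x g, 4 °C), dried under nitrogen and reconstituted in 20% ACN. Metabolites were profiled by UHPLC-MS/MS on C18.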

[7] = system: NAD(P)H quinone oxidoreductase (NQO1); test: NQO1 activity in mammary gland of ACI rats; type: in vivo; details: 4 days
Method in brief: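 Female ACI rats (n=6/group) were dosed 4 days: EB 1 mg/kg/day sc, alone or with the test compound at 80 mg/kg/day sc or extracts at 2 g/kg/day by gavage. Sesame oil or corn oil/PEG was the vehicle. Frozen mammary tissue was homogenized; NQO1 activity was read at 610 nm in clear supernatant (30 µg protein). Results are fold induction relative to control; mean ± SEM.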

[8] = system: XRE-luciferase reporter; details: HepG2 cells; cited from earlier work
[9] = system: CYP1A1; test: CYP1A1 mRNA expression in mammary tissue, RT-qPCR; type: in vivo; details: ACI rats, 4 days
Method in brief: (§1)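 Female ACI rats (5 weeks old, acclimated 1 week, phytoestrogen-free AIN-76A diet, n=6/group) received sc EB 1 mg/kg/day, sc test compound 80 mg/kg/day or gavaged extracts 2 g/kg/day for 4 days. Vehicles were sesame oil sc, or 50% corn oil with 50% PEG/H2O by gavage. Rats were killed day 5; mammary mRNA was measured by TaqMan RT-qPCR with ACTB probe; mean ± SEM, ANOVA/Dunnett or t-test.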

[10] = system: estrogen oxidative metabolism; details: MCF-10A cells; cited from earlier work
[11] = system: CYP1B1; type: cell-based, human; details: MCF-10A cells, compound 20 µM, 24 h; for Induction of CYP1B1 expression: relative to control
[12] = system: E2/E1 levels; test: E2/E1 levels in serum by LC-MS/MS; type: in vivo; details: ACI rats, 4 days, co-administered with EB
[13] = system: P450 3A4; details: HepG2 cells; cited from earlier work
[14] = system: estrogen oxidative metabolism (2-MeOE1); test: 2-MeOE1 in serum by LC-MS/MS; type: in vivo; details: ACI rats, 4 days, co-administered with EB 1 mg/kg/day; GG, GI 2 g/kg/day, LicA 80 mg/kg/day
[15] = system: CYP1B1; test: CYP1B1 mRNA expression in mammary tissue, RT-qPCR; type: in vivo; details: ACI rats, 4 days
Method in brief: as §1

[16] = system: NQO1; details: Sprague-Dawley rats; cited from earlier work; remark: listed apart in the source
[17] = system: CYP1A1; details: female Sprague-Dawley rats; cited from earlier work
[18] = system: NQO1; details: cited from earlier work
[19] = system: NQO1; details: previous in vitro studies; cited from earlier work
[20] = system: NAD(P)H quinone oxidoreductase (NQO1); test: NQO1 activity in liver tissue of ACI rats; type: in vivo; details: EB 1 mg/kg/day sc, 4 days, vs vehicle
[21] = with EB, GG, GI 2 g/kg/day, LicA 80 mg/kg/day

For `O=c1cc(-c2ccc(Br)cc2)oc2ccccc12` [4’bromoflavone], the “NQO1 induction in liver tissues” value [1] is listed as “significant NQO1 induction”.
In the case of `CC1(C)C=Cc2c(ccc3c2OC[C@@H](c2ccc(O)cc2O)C3)O1` [glabridin], the “Inhibition of P450 3A4 activity” value [2] is given as “weakly”, the “Presence in liver and mammary tissues (qualitative)” value (from here on “Presence”) [3] is given as “not detected” and the “Inhibition of P450 1A2 activity” value [4] is given as “weakly”.
In the case of `C=CC(C)(C)c1cc(/C=C/C(=O)c2ccc(O)cc2)c(OC)cc1O` [LicA, licochalcone A], the “CYP1A1 expression, fold lower than basal levels” value [5] is reported as 34 fold, the “GSH conjugate in the liver” value [6] is reported as “major metabolite” and the “GSH conjugate in the serum and mammary tissues” value [6] is reported as “minor metabolite”. For the same compound, the “Main metabolism in serum, liver and mammary tissues” value [6] was “glucuronidation reactions dominated”, the “Sulfation in mammary tissue” value [6] was “not detectable” and the “Sulfation in serum and liver” value [6] was “minor”. For the same compound, the “Induction of NQO1 activity in mammary tissue” value ([7]; co-treatment with EB, GG, GI 2 g/kg/day, LicA 80 mg/kg/day) was “No induction”, the “Inhibition of P450 3A4 activity” value [2] was “moderately inhibited” and the XRE-luciferase reporter activity [8] was “inhibited”. The “Upregulation of CYP1A1 in mammary tissue compared to the EB treatment group” value [9, 21] was “no statistical difference”, the “Effect on estrogen oxidative metabolism” value [10] was “inhibited” and the “CYP1B1 expression, fold lower than basal levels” value [11] was 10 fold. The “Presence” value [3] was “available”, the “Effect on E2/E1 levels in serum” value [12] was “only slightly influenced” and the “Inhibition of P450 1A2 activity” value [4] was “moderately inhibited”. For the same compound, the “P450 3A4 gene expression” value [13] was “decreased”, the “Reduction of 2-MeOE1 in serum, of the EB treatment group” value [14] was about 70% and the “Down-regulation of CYP1B1 expression in mammary tissue compared to the EB treatment group” value [15, 21] was “no statistical difference”.
For `COc1cc(O)c(CC=C(C)C)c(O)c1C(=O)/C=C/c1ccc(O)cc1` [xanthohumol], the “NQO1 induction in the mammary gland” value [16] is listed as “no NQO1 induction” and the “NQO1 induction in liver tissues” value [1] is listed as “significant NQO1 induction”.
In the case of `O=C(/C=C/c1ccc(O)cc1)c1ccc(O)cc1O` [LigC, isoliquiritigenin], the “Increase of CYP1A1 expression” value [5] is listed as 4 fold, the “Inhibition of P450 3A4 activity” value [2] is listed as “weakly” and the “Effect on estrogen oxidative metabolism” value [10] is listed as “increase”. The “Induction of CYP1B1 expression” value [11] was 2.5 fold, the “Presence” value [3] was “available” and the “Increase of CYP1A1 levels in mammary tissues” value [17] was 6.84 fold. For the same compound, the “Inhibition of P450 1A2 activity” value [4] was “weakly” and the “Induction of NQO1 activity in in vivo models” value [18] was “didn’t induce”.
In the case of `O=C1C[C@@H](c2ccc(O)cc2)Oc2cc(O)ccc21` [LigF, liquiritigenin], the “Increase of CYP1A1 expression” value [5] is listed as “did not affect”, the “Effect on estrogen oxidative metabolism” value [10] is listed as “no effect” and the “Induction of CYP1B1 expression” value [11] is listed as 2 fold. For the same compound, the “Presence” value [3] was “available” and the “Effect on NQO1 activity in vitro” value [19] was “no effect”.
With `C[C@]12CC[C@@H]3c4ccc(OC(=O)c5ccccc5)cc4CC[C@H]3[C@@H]1CC[C@@H]2O` [EB, estradiol benzoate, reference compound] the “Effect of EB on NQO1 activity in the mammary gland” value ([7]; EB 1 mg/kg/day, vs vehicle) was “slightly reduced”, the “CYP1A1 expression in mammary tissue, fold lower than the vehicle control group” value ([9]; EB 1 mg/kg/day) was 3 fold and the “Effect of EB alone on NQO1 activity in liver tissue” value [20] was “did not affect the NQO1 activity significantly”. For the same compound, the “CYP1B1 expression in mammary tissue, fold lower than the vehicle control group” value ([15]; EB 1 mg/kg/day) was 5 fold.
